Hits are enriched below; roughly 3.8% of the tested compounds scored in any of these assays.
MC4R antag cAMP: antagonists of human melanocortin 4 receptor (MC4R); inhibition, % at 6.5 µM; AID 540295; P32245; MC4R-expressing cells, MTII-stimulated cAMP, LANCE TR-FRET; actives 0.48% (n = 360,000);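 active = inhibition above its plate's cutoff, the mean of tested wells on that plate plus 3 SD, cut at about 29% in these data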
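Material: U2OS-MC4R stable cell line | Reagent: Melanotan II challenge after compound preincubation | Doses: One concentration, 6.5 µM nominal | Incubation: 30-min compound preincubation, 1-h Melanotan II challenge, 1-h detection, room temperature | Signal: TR-FRET cAMP assay | Replicates: One well per compound, no replicates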
ANO1 activ: mouse TMEM16A channel activation, primary screen; Q8BHY3; HEK293 TMEM16A/YFP-H148Q/I152L, iodide quench fluorescence; stronger effect = lower value; B-score at 10 µM; actives 0.3% (n = 340,000);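 active = fluorescence-ratio B-score plate-corrected deviation score at least 3 library SD below zero, with starting fluorescence score within 5 deviations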;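 also: channel opened by trigger with iodide after compound preincubation; score built on the fluorescence ratio of max minus min over baseline; more negative score means more quench and so TMEM16A activation or potentiation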
TMEM16A inh: inhibitors of mouse TMEM16A calcium-activated chloride channel. Q8BHY3. HEK293 TMEM16A/YFP iodide influx fluorescence, ionomycin. normalized B-score (activity score, 25-100; higher = stronger inhibition) at 10 µM. actives 1.2% (n = 310,000);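 active = ratio plate-corrected score three or more library SD toward inhibition, starting fluorescence score within five deviations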;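 also: score derived from kinetic fluorescence span divided by baseline fluorescence per well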
Beta apoptosis: beta cell apoptosis inhibition; INS-1E cytokine-induced death, ATP luminescence, 48 h; percent of positive-control rescue, neutral wells zero; protection from apoptosis, % (concentration not given with the values); actives 0.8% (n = 300,000);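 active = Every replicate reaches about 75%, or at least half do and their mean reaches it too, limit read from the data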;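 also: higher means more ATP so stronger rescue from cytokine killing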
MC4R barr agon: human MC4R agonism via beta-arrestin. actives 0.98% (n = 360,000). activation, % at 8.9 µM. U2OS MC4R beta-arrestin complementation, luminescence; percent of melanotan II response, DMSO zero. AID 540308;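 active = activation above a per-plate cutoff, the mean activation of sample wells on that plate plus 3 SD, cut at about 8% in these data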
CSC inhib: blocks cancer stem cells | cancer stem cell-like cells viability, luminescence | inhibition, % at 7.5 µM | actives 1.1% (n = 300,000) | AID 2717; in the data active = inhibition above about 75%; tested in HMLE shEcad cells
TMEM16A reconf: reconfirmed blocker of mouse TMEM16A calcium-activated chloride channel; shares compounds with TMEM16A inh; HEK293 TMEM16A/YFP-H148Q, iodide quench fluorescence; ionomycin added to raise cell calcium; inhibition, % at 10 µM; actives 39% (n = 2,300);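 active = mean duplicate percent inhibition, scaled so buffer wells are 0 and the reference blocker 100, over three buffer SD above buffer mean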
HEK293 Ca mobil: alters calcium mobilization in TMEM16A HEK293 cells, counter-screen | calcium response (% of ionomycin), % at 10 µM | AID 652231 | actives 2% (n = 2,300) | shares compounds with TMEM16A inh | TMEM16A/YFP HEK293, Fluo4 calcium mobilization;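 active = duplicate-averaged calcium signal over 20% of the ionomycin maximum, relative to buffer baseline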;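 also: each well's signal is peak minus trough fluorescence divided by its pre-addition baseline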
Parental YFP cnt: acts in parental YFP-HEK293 cells lacking TMEM16A, counter-screen; shares compounds with TMEM16A inh; iodide YFP quench, ionomycin; YFP ratio F(max-min)/F0 at 10 µM; 2,300 tested, under 10 active; AID 652233;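 active = yellow fluorescent protein signal ratio exceeding the buffer control mean by over 5 SD of those controls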;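 also: ratio is mean of duplicate wells from kinetic YFP trace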
ClC-1 rat inh: rat ClC-1 inhibition, TMEM16A specificity screen. shares compounds with TMEM16A inh. CHO ClC-1-YFP, iodide influx fluorescence quench; iodide control reads 0, buffer control 100. ratio percent, % at 10 µM. 2,300 tested, under 10 active;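 active = duplicate-mean ratio percent above the mean of iodide-only control wells, which defines zero, plus 5 of their SD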;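 also: higher percent means stronger block of ClC-1 iodide influx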
Target sequence (P35524 whole entry, looked up): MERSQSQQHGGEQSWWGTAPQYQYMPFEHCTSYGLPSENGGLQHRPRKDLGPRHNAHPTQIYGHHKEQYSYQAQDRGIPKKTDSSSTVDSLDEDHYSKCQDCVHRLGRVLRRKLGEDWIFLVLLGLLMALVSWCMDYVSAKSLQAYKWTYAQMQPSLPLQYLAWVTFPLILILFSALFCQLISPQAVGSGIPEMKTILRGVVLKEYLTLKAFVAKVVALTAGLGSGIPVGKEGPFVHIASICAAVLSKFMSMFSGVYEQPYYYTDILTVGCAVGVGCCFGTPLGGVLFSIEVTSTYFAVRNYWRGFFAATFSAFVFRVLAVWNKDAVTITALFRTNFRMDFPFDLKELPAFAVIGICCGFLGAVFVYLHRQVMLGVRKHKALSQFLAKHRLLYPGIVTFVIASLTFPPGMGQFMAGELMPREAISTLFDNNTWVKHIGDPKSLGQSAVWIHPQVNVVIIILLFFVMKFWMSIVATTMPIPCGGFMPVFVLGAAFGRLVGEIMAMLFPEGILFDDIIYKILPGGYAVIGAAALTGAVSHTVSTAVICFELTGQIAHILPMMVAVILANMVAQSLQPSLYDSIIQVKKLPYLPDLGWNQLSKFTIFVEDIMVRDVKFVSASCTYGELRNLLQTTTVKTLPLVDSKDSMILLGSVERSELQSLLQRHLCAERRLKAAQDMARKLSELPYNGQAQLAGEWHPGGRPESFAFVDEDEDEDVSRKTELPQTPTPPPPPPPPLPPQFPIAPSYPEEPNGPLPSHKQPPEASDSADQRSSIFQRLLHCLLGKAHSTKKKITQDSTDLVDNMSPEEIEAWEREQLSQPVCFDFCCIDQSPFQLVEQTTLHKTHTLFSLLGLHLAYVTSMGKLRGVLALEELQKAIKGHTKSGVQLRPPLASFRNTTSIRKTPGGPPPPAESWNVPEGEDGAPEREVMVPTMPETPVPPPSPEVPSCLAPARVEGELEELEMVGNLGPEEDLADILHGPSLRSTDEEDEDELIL
Hits are given with their value.

COc1ccc(N(CC(=O)NCCSCc2ccc(C)cc2)S(=O)(=O)c2ccccc2)cc1 was read as MC4R antag cAMP inactive, ANO1 activ inactive, TMEM16A inh 25, Beta apoptosis inactive, MC4R barr agon inactive, CSC inhib inactive, TMEM16A reconf inactive, HEK293 Ca mobil inactive, Parental YFP cnt inactive and ClC-1 rat inh inactive.
Screening COc1ccc(OC)c(NC(=O)CSc2ccc3ccccc3c2)c1 returned MC4R antag cAMP inactive, ANO1 activ inactive, TMEM16A inh 100, Beta apoptosis inactive, MC4R barr agon inactive, CSC inhib inactive, TMEM16A reconf inactive, HEK293 Ca mobil inactive, Parental YFP cnt inactive and ClC-1 rat inh inactive.
`C[C@H](CO)NC(=O)c1nc[nH]c1C(=O)N[C@@H](C)c1ccccc1` gave MC4R antag cAMP inactive and MC4R barr agon inactive.
For COc1ccc(NS(=O)(=O)c2ccc3oc4ccccc4c3c2)cn1 the results were MC4R antag cAMP inactive, ANO1 activ inactive, TMEM16A inh 25, Beta apoptosis inactive, MC4R barr agon inactive, CSC inhib inactive, TMEM16A reconf inactive, HEK293 Ca mobil inactive, Parental YFP cnt inactive and ClC-1 rat inh inactive.
Screening Cc1ccc(OCC(=O)Nc2ccncc2)c(C)c1 returned MC4R antag cAMP inactive, ANO1 activ inactive, TMEM16A inh 25, Beta apoptosis inactive, MC4R barr agon inactive, CSC inhib inactive, TMEM16A reconf inactive, HEK293 Ca mobil inactive, Parental YFP cnt inactive and ClC-1 rat inh inactive.
Screening O=C(NCC(=O)N1CCN(C/C=C/c2ccccc2)CC1)c1ccc(OC(F)F)cc1 returned MC4R antag cAMP inactive, ANO1 activ inactive, Beta apoptosis inactive and MC4R barr agon inactive.
Screening C=CCSC1=C(C#N)C(c2ccc(OCC)cc2)CC(=O)N1 (centres undefined) returned MC4R antag cAMP inactive, ANO1 activ inactive, TMEM16A inh 100, Beta apoptosis inactive, MC4R barr agon inactive, CSC inhib inactive, TMEM16A reconf inactive, HEK293 Ca mobil inactive, Parental YFP cnt inactive and ClC-1 rat inh inactive.
Screening COCCNC(=O)NC(=O)CN1C(=O)NC(Cc2c[nH]c3ccccc23)C1=O (centres undefined) returned MC4R antag cAMP inactive, ANO1 activ inactive, TMEM16A inh inactive, Beta apoptosis inactive, MC4R barr agon inactive and CSC inhib inactive.
Screening CCOC(=O)C1CCN(c2ncnc3c2oc2ccccc23)CC1 returned MC4R antag cAMP inactive, ANO1 activ inactive, TMEM16A inh 100, MC4R barr agon inactive, TMEM16A reconf 22.0%, HEK293 Ca mobil inactive, Parental YFP cnt inactive and ClC-1 rat inh inactive.
For O=C(NCc1ccc(Cl)cc1)[C@@H]1CCCN1S(=O)(=O)c1ccc(Cl)cc1 the results were MC4R antag cAMP inactive, ANO1 activ inactive, Beta apoptosis inactive, MC4R barr agon inactive and CSC inhib inactive.
O=C1NC(=O)C(c2ccccc2)N1 (centres undefined) was read as MC4R antag cAMP inactive, ANO1 activ inactive and MC4R barr agon inactive.
For CC[C@@]1(C(=O)OC)N[C@H](CN(C)C(=O)Nc2ccc(F)cc2)[C@@H]2C(=O)N(C)C(=O)[C@@H]21 the results were MC4R antag cAMP inactive, ANO1 activ inactive, Beta apoptosis inactive and MC4R barr agon inactive.
O=C(CCCSc1nc2ccccc2[nH]1)N1CCN(c2ccc([N+](=O)[O-])cc2)CC1 was read as MC4R antag cAMP inactive, ANO1 activ inactive, TMEM16A inh 25, Beta apoptosis inactive, MC4R barr agon inactive, CSC inhib inactive, TMEM16A reconf 20%, HEK293 Ca mobil inactive, Parental YFP cnt inactive and ClC-1 rat inh inactive.
COc1cc(NC(=O)CSc2nnc(-c3ccncc3)o2)cc(OC)c1OC was read as MC4R antag cAMP inactive, ANO1 activ inactive, TMEM16A inh inactive, Beta apoptosis inactive, MC4R barr agon inactive and CSC inhib inactive.
Screening CSc1ccccc1OCc1cc(C(=O)NC2CCOC2)no1 (centres undefined) returned MC4R antag cAMP inactive, ANO1 activ inactive, TMEM16A inh inactive, Beta apoptosis inactive, MC4R barr agon inactive and CSC inhib inactive.
For COc1ccc(-c2cnc3c(NC=O)cc(-c4ccc(F)cc4)cn23)cc1OC the results were MC4R antag cAMP inactive and MC4R barr agon inactive.
For O=C(CSc1nnc(Nc2ccccc2)s1)Nc1ccc(S(=O)(=O)N2CCOCC2)cc1 the results were MC4R antag cAMP inactive, ANO1 activ inactive, TMEM16A inh 25, Beta apoptosis inactive, MC4R barr agon inactive, CSC inhib inactive, TMEM16A reconf inactive, HEK293 Ca mobil inactive, Parental YFP cnt inactive and ClC-1 rat inh inactive.
For Cc1c(C(=O)N/N=C/c2cccc(O)c2)nnn1-c1nonc1N the results were MC4R antag cAMP inactive, ANO1 activ inactive, TMEM16A inh inactive, Beta apoptosis inactive, MC4R barr agon inactive and CSC inhib inactive.
Screening CN1C(=O)/C(=C\c2ccc(OC(=O)c3ccco3)cc2)SC1=S returned MC4R antag cAMP inactive, ANO1 activ inactive, TMEM16A inh inactive, Beta apoptosis inactive, MC4R barr agon inactive and CSC inhib inactive.
Screening O=S(=O)(c1cc(Br)ccc1Br)N1CCCCCC1 returned MC4R antag cAMP inactive, ANO1 activ inactive, TMEM16A inh 25, MC4R barr agon inactive, CSC inhib inactive, TMEM16A reconf 21%, HEK293 Ca mobil inactive, Parental YFP cnt inactive and ClC-1 rat inh inactive.
COc1ccc(C)cc1NC(=O)NCCC1=CCCCC1 was read as MC4R antag cAMP inactive, ANO1 activ inactive, TMEM16A inh 100, Beta apoptosis inactive, MC4R barr agon inactive, CSC inhib inactive, TMEM16A reconf inactive, HEK293 Ca mobil inactive, Parental YFP cnt inactive and ClC-1 rat inh inactive.
For O=C(CSc1ccccc1)Nc1nc2ccccc2[nH]1 the results were MC4R antag cAMP inactive, ANO1 activ inactive, TMEM16A inh inactive, Beta apoptosis inactive, MC4R barr agon inactive and CSC inhib inactive.
